System: MS2 coat protein
Assay: apparent Kd, MS2 coat protein; higher = weaker binding; RNA-MaP array; FMN 200 µM where present
Outline: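 The apparent Kd is the median of filtered binding-curve fits, one per cluster, to green signal normalised to red-channel RNA signal and control-cluster median Fmax. The clusters were on Illumina sequencing chips, and stalled E. coli RNA polymerase had transcribed the designs on them. Titration used SNAP-549-labelled MS2 coat protein from 0.7 or 1.5 nM, doubling to 3 µM, without and then with constant ligand, in 100 mM Tris-HCl pH 7.5, 80 mM KCl, 4 mM MgCl2, BSA, DTT, yeast tRNA and Tween-20.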

[1] = designed as: OFF switch for flavin mononucleotide, no ligand
[2] = ligand present: flavin mononucleotide, designed as: OFF switch for flavin mononucleotide
[3] = designed as: ON switch for flavin mononucleotide, no ligand
[4] = ligand present: flavin mononucleotide, designed as: ON switch for flavin mononucleotide

Sequence: ACUAGAUGAGGAUAUGCAUGUUUUCGUGUUCUUCUAGAUUAACAUGAGGAUCACCCAUGUAGAAGGCGUCAUUU
- apparent Kd [1]: 0.081 µM
- apparent Kd [2]: 0.118 µM

Sequence: GAGCGAAAGCUCAAUGUCGAUAGCAGAAGGACAUCCUUAAACAUGAAAACAUGAGGAUCACCCAUGUAGGAUAUGCUAUCGACU
- apparent Kd [1]: 0.00731 µM
- apparent Kd [2]: 0.0091 µM

Sequence: GUAUCUUACUGAGGAUAUUUACGAUUAGUGUAGACAUGAGGAUCACCCAUGUGGCGUUAGUCACGGGAGAAGGCAGUUUGAUAC
- apparent Kd [3]: 0.0825 µM
- apparent Kd [4]: 0.0213 µM

Sequence: AGAUGAUGAUGUUAUCUUCGUCGGACAUGAGGAUCACCCAUGUAGGAUAUGCUACUCAAAGAGUAGCAGAAGGACAUGUAUCUU
- apparent Kd [1]: 0.0255 µM
- apparent Kd [2]: 0.113 µM

Sequence: AAACAGUACGAGAAGGGCUACAUGAGGAUCACCCAUGUAGACGGUCGUGUGGCAGGAUAUCGAACGCACCCGAAACGGUGUGUU
- apparent Kd [1]: 0.00507 µM
- apparent Kd [2]: 0.00703 µM

Sequence: AUUGUUAAGGUAGGAUAUAGUAAAAUGAUUUAAUUAGAAGGAUCUCACAUGAGGAUCACCCAUGUAAUAGGAUUACCCAUGUAU
- apparent Kd [1]: 0.0328 µM
- apparent Kd [2]: 0.0236 µM

Sequence: ACAUAAAUUCGAGGAUAUCGGUGAAAUAAUCUACGAGAAGGCGAUAAUGGUUAUAGACUUAUAGACAUGAGGAUCACCCAUGUA
- apparent Kd [3]: 0.0262 µM
- apparent Kd [4]: 0.0256 µM

Sequence: GCUUGUGAAGGAUAUACUGGCGGCAUGCGCUCGGCGCGCGCACAUGAGGAUCACCCAUGUAGAAGGUCAAACGU
- apparent Kd [1]: 0.0202 µM
- apparent Kd [2]: 0.0202 µM

Sequence: AGCUAGUCAGGAUAUACGAAAAUGUCCGAAGCUGAGAAGGGACAUGAGGAUCACCCAUGUAGAAGGGACUAGCA
- apparent Kd [1]: 0.102 µM
- apparent Kd [2]: 0.264 µM

Sequence: AGGAAGUGAGGAUAUGCAGUAGCUAGUGGACGCUAGCACAUGUAGAAGGCACAUGAGGAUCACCCAUGUUUAAA
- apparent Kd [1]: 0.0305 µM
- apparent Kd [2]: 0.0283 µM

Sequence: ACGCUUUGGGAGAAGGUACGUGAAGUAUUAUCCACAUGAGGAUCACCCAUGUAAGGAUAUCCCGGCGUGAAAUAGGCUACAGCA
- apparent Kd [1]: 0.00477 µM
- apparent Kd [2]: 0.0113 µM

Sequence: ACAUGAGGAUCUCCCAUGUAAAAUUAGGAUAUAUAACUGCACAUGAGGAUCACCCAUGUUUAACCGUAGAAGGGAUAAAUAAUU
- apparent Kd [4]: 0.786 µM

Sequence: AGAACAUGAGGAUCACCCAUGUAAAGAUCGGUUAAUAAGGGUGAGGAUAUGCUUAAAAUAAGGUAGCAGAAGGUACUUGGUACA
- apparent Kd [3]: 0.247 µM
- apparent Kd [4]: 0.345 µM

Sequence: CUAUGCGGAAUAGGAUAUUCAUUCAUGAGGAUAGAAGAAGGGUUACAUGAGGAUCACCCAUGUAUACACAUGAGGAUCCCUUAG
- apparent Kd [1]: 0.15 µM
- apparent Kd [2]: 0.156 µM

Sequence: UGAUCUAUGUAGAAGGCCCAUAUCUAUAUUUAGGGAGGAUAUACAUGAGGAUCACCCAUGUAUAGAGCGGGUGGACCCGUCACU
- apparent Kd [1]: 0.0741 µM
- apparent Kd [2]: 0.185 µM

Sequence: GUAUGAGCGAUAGGAUAUACUGGGAUUGAAUGGGUAGAAGGAUUUCUAGUGGGAAAGACAUGAGGAUCACCCAUGUCGCGGACC
- apparent Kd [3]: 0.0379 µM
- apparent Kd [4]: 0.0354 µM

Sequence: AGGCGGAAAGUCAGGAUAUCUUGACCAAAGGGUUGAGAGAAGGGACAUGAGGAUCACCCAUGUGGCGACCGCCA
- apparent Kd [1]: 0.0375 µM
- apparent Kd [2]: 0.0679 µM

Sequence: AGUGUGUGGCAGGAUAUUCCGGUCGUGAGUCGGGAAGAAGGGUCUACAUGAGGAUCACCCAUGUGAGCGGUUGA
- apparent Kd [1]: 0.317 µM
- apparent Kd [2]: 0.36 µM

Sequence: AGGUAGCAAGGAUAUACAUGAGGAUCACCCAUGUAAAUGCACGUUUAGGCCCUGCUAUGUAGAAGGUGCACCCG
- apparent Kd [1]: 0.0173 µM
- apparent Kd [2]: 0.0168 µM

Sequence: UGUUGUAUUACAGGAUAUCUAUUAUUUUUACUUAGAGAAGGGUAUUCACAUGAGGAUCACCCAUGUAUAUACGAGGAAGUUGUG
- apparent Kd [3]: 0.0542 µM
- apparent Kd [4]: 0.056 µM

Sequence: GUUAUUUAUGUAGGAUAUGCGAGGCGAGCCUAAGCAGAAGGACAUGAGGAUCACCCAUGUAUUGCGGUUUGCGUUCAGAUCGCU
- apparent Kd [1]: 0.0211 µM
- apparent Kd [2]: 0.0378 µM

Sequence: CGCCUCGUGUCGAACAUGAGGAUCACCCAUGUAAUGGGCACCGAGGAUAUCCCGCUGGCGUUAUGGGAGAAGGCGGUGGAUUUA
- apparent Kd [1]: 0.045 µM
- apparent Kd [2]: 0.131 µM

Sequence: GUUUAGUGAGGAUAUGUGGCUUCGAUCGUGAGAUCGAGGCUACAGAAGGCACAUGAGGAUCACCCAUGUUCCUU
- apparent Kd [1]: 0.0144 µM
- apparent Kd [2]: 0.0516 µM

From the EternaBench riboswitch data
